MEKK2 WT-MEK5 – raises or lowers MEK5 binding to wildtype human MEKK2 PB1 domain; AID 1531; Q9Y2U5; bead flow cytometry, Alexa488-MEK5 binding to MEKK2 WT; actives lie on both sides; 290,000 tested, 1.1% active; binding response (% of control), % at 10 µM; in the data active means binding response below about 67% or above about 130%
UBC13 inh – blocks human UBC13 polyubiquitin chain formation; P61088; TR-FRET; inhibition, % at 20 µM; 330,000 tested, 0.47% active; AID 485273; in the data active means inhibition above about 45%, passing the limit was not always enough
Target sequence (P61088 whole entry, looked up): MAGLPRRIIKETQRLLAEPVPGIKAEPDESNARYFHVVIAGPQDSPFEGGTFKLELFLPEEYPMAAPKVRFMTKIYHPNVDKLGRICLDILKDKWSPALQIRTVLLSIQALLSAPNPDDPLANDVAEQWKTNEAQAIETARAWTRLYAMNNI
MEKK2mut PB1 HTS – signal of MEK5 binding to mutant human MEKK2 PB1 domain | bead flow cytometry, Alexa488-MEK5 binding to MEKK2 mutant | percent response, % at 10 µM | 290,000 tested, 0.35% active | AID 1530; in the data active means percent response above about 24%, passing the limit was not always enough
Apaf-1 inh – human Apaf-1 inhibition; reconstituted apoptosome caspase-3 activity, DEVD-Rh110 fluorescence; 330,000 tested, 0.71% active; inhibition, % at 20 µM; AID 489030; active means inhibition of at least 40% at 20 µM;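 further: plate controls were DMSO wells for no effect and DEVD-CHO caspase inhibitor wells for full effect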
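detection = Rh110 fluorescence intensity | test system = biochemical Apaf-1 apoptosome reconstitution | also added = cytochrome c and DEVD-Rh110 substrate | schedule = 30 min plus 50 min, RT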
MEKK3 PB1 HTS – modulators (inhibitors or enhancers) of MEK5 binding to human MEKK3 PB1 domain | 290,000 tested, 1.4% active | Q99759 | AID 1529 | bead-based flow cytometry, Alexa488-MEK5 binding to MEKK3; actives lie on both sides; 0 = blocked by unlabeled MEK5, 100 = vehicle | binding response (% of control), % at 10 µM;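 active means binding response more than 3 SD above or below the average of its plate-row segment, actives on both sides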;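 further: Alexa488 bead fluorescence after subtracting the streptavidin-only scavenger bead signal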
MEKK2wt confirm – raises or lowers MEK5 binding to wildtype human MEKK2, retest. binding response (% of control), % at 10 µM. AID 1892. shares compounds with MEKK3 PB1 HTS. bead flow cytometry, Alexa488-MEK5 binding to MEKK2 WT; actives lie on both sides. 5,900 tested, 2.4% active; in the data active means binding response below about 16% or above about 210%; inactive means in between
MEKK2mut confirm – signal of MEK5 binding to mutant human MEKK2, retest; bead flow cytometry, Alexa488-MEK5 binding to MEKK2 mutant; shares compounds with MEKK3 PB1 HTS; percent response, % at 10 µM; AID 1893; 5,900 tested, 2% active; in the data active means percent response mostly above about 71%, no sharp cut-off; inactive means mostly below about 38%;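 further: higher means compound restores mutant binding toward wildtype level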
MEKK3 confirm – MEKK3-MEK5 PB1 inhibition, single concentration confirmation. shares compounds with MEKK3 PB1 HTS. bead flow cytometry, Alexa488-MEK5 binding to MEKK3; active compounds read low. binding response (% of control), % at 10 µM. 5,900 tested, 1.8% active. AID 1894;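 active means binding response below 72% of control, or above a set upper limit, though filed actives all read lower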;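 further: 100% = DMSO only wells and 0% = binding blocked by excess unlabeled MEK5; lower values mean stronger disruption of MEK5 binding to MEKK3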
* hit, by the source's call; . = no result shown; [ ] = another dose, or the depositor's remark. Compounds with a hit are over-represented: about 2.9% of the library has one in this group of screens.

SMILES	MEKK2 WT-MEK5	UBC13 inh	MEKK2mut PB1 HTS	Apaf-1 inh	MEKK3 PB1 HTS	MEKK2wt confirm	MEKK2mut confirm	MEKK3 confirm
C#CCOCCOCCOCCNc1nc(N2CCN(C(=O)[C@H]([C@@H](C)CC)n3cc([C@@H](N)CO)nn3)CC2)nc(N2CCN(C(=O)[C@H](Cc3ccc(O)cc3)n3cc([C@@H](N)C(C)CC)nn3)CC2)n1 (some centres undefined)	111	5	11	-2	106	.	.	.
O=C(C[n+]1cc(-c2ccc(Cl)cc2)n2c1CCC2)Nc1nc(-c2ccccc2)cs1	146*	8	28	29	99	163	37	94
O=c1c2cc(Cl)ccc2oc2nc3n(c(=O)c12)CCCS3	81	-9	-9	2	74*[inhibitor]	102	4	102
Cc1ccc2c(c1)[C@H]1OCC[C@H]1[C@@H](c1ccncc1)N2	96	4	-11	7	89	.	.	.
CCCCC(=O)NC1(C(F)(F)F)NC(=O)N(Cc2ccccc2)C1=O (centres undefined)	102	-3	-1	6	106	.	.	.
Cc1nc(CNC(=O)CC2C(=O)NCCN2Cc2cccc(Oc3ccccc3)c2)cs1 (centres undefined)	126	-11	16	1	102	.	.	.
CCOC(=O)CSc1n[nH]c(NC(C)=O)n1	108	11	9	-11	107	.	.	.
CCCCOc1ccc(C)cc1CN(CCO)CCO	94	0	-2	-9	93	.	.	.
C#CCOCCOCCOCCNc1nc(N2CCN(C(=O)[C@H]([C@@H](C)CC)n3cc(CCCCN)nn3)CC2)nc(N2CCN(C(=O)[C@H](C)n3cc(CCCN=C(N)N)nn3)CC2)n1	.	30	.	14	.	.	.	.
CC(C)COc1ccc(C(=O)Nc2ccc([N+](=O)[O-])cc2)cc1	100	-13	-1	5	102	.	.	.
COc1ccc(C2c3c(ncn(CCN4CCOCC4)c3=N)Oc3ccc4ccccc4c32)cc1 (centres undefined)	165*	0	7	26	102	127	23	103
Cc1nc2ccc(Cl)cc2c(-c2ccccc2)c1CC(=O)O	97	-9	-2	-7	98	.	.	.
C#CCOCCOCCOCCNc1nc(N2CCOCC2)nc(N2CCN(C(=O)CCCCCCCCCCNC(=O)[C@@H](CCSC)n3cc(CCO)nn3)CC2)n1	.	1	.	8	.	.	.	.
O=C(N/N=C/c1cccc([N+](=O)[O-])c1)c1cc2ccccc2o1	91	-16	-1	-7	69*[inhibitor]	92	1	92
Cc1ccc(N(CC(O)CN2CCCCC2)S(=O)(=O)c2ccccc2)cc1 (centres undefined)	111	-1	4	12	104	.	.	.
C[C@H](NS(=O)(=O)c1ccc(Cl)c(Cl)c1)C(=O)OCc1cc(=O)n2cc(Br)ccc2n1	102	-12	1	10	131*	98	4	104
COCCNC(=O)CNC(=O)c1nn(-c2ccc(OC)c(Cl)c2)c(=O)c2ccccc12	135*	-5	10	0	143*	103	4	103
O=C(Cc1ccc([N+](=O)[O-])cc1)N/N=C/c1ccc([N+](=O)[O-])o1	105	-16	6	8	106	.	.	.
C[n+]1c2n(c3ccccc31)N=C(c1ccc(-c3ccccc3)cc1)CS2	159*	17	6	27	112	120	-22	89
CCOC(=O)c1c(-c2ccccc2)oc2ccc(OCC(=O)NNC(=O)CCC(=O)O)cc12	9.0*[inhibitor]	12	-49	12	5.0*[inhibitor]	94	-3	94
Cc1cc(C)cc(NC(=O)[C@H](Cc2c[nH]c3ccccc23)NC(=O)[C@@H]2Cc3ccccc3CN2)c1	99	13	-1	17	96	.	.	.
CN(C(=O)CC1C(=O)NCCN1Cc1ccc(F)c(F)c1)C1CCOCC1 (centres undefined)	82	-11	-12	9	100	.	.	.
Cc1cc(C)n(C(=O)Cn2nc(C)c(Br)c2C)n1	106	8	6	-5	106	.	.	.
Cc1noc(/C=C/c2ccc(-c3ccccc3Cl)o2)c1[N+](=O)[O-]	117	-86	92*	22	102	55	-18	54*
COc1ccc(C(=O)N2CCC(c3ccccc3)CC2)c(OC)c1OC	123	-11	2	7	134*	109	0	102
SMILES	MEKK2 WT-MEK5	UBC13 inh	MEKK2mut PB1 HTS	Apaf-1 inh	MEKK3 PB1 HTS	MEKK2wt confirm	MEKK2mut confirm	MEKK3 confirm
COc1ccc(-c2cc(C(F)(F)F)n3nc(C(=O)NCc4ccco4)c(Cl)c3n2)cc1	30*[inhibitor]	-1	2	16	107	111	14	109
CC(NC(=O)C(=O)NCCC1=CCCCC1)c1ccccc1 (centres undefined)	105	-3	0	9	139*	98	-2	98
O=C(CNS(=O)(=O)c1cccs1)NCc1ccc(F)cc1	130	-1	6	2	142*	102	1	102
O=C(N=C1c2ccccc2CN1c1cccc(Cl)c1)c1cccnc1	88	1	-2	-10	56*[inhibitor]	51	-23	90
CCCCCCCCCCn1ccc(=N)cc1	148*	19	30	-3	125	126	21	108
CC(=O)c1ccc(NC(=S)Nc2ccc3[nH]c(=O)[nH]c3c2)cc1	7.0*[inhibitor]	4	-19	-3	5.0*[inhibitor]	109	-2	104
CCOC(=O)c1c(NC(=O)CNCC(O)CO)sc(C)c1C (centres undefined)	101	2	0	5	101	.	.	.
N#C/C(=C\C=C\c1ccccc1[N+](=O)[O-])C(=O)NC1CCCCC1	94	-7	-1	2	99	.	.	.
COc1ccccc1C1CCCN1Cc1nc(-c2cc3c(cc2Cl)OCO3)oc1C (centres undefined)	107	3	5	9	103	.	.	.
N=c1n(Cc2ccc(Cl)cc2)c2ccccc2n1CC(O)COc1ccccc1 (centres undefined)	142*	32	3	34	86	149	47	105
CC1(C)CC(=O)C(C=NCCN2CCN(C(=S)Nc3ccccc3)CC2)=C(O)C1	3.0*[inhibitor]	-4	-14	6	3.0*[inhibitor]	102	5	103
C=CCNC(=S)N/N=C(\C)c1cc(OC)c(OC)c(OC)c1	106	-6	0	18	137*	105	1	105
COCCSc1nnc(NS(=O)(=O)c2ccc(F)cc2)s1	119	-3	0	-16	136*	105	19	106
CCN1CCN(c2cc(C)c3cc(NC(=S)NCCCOC)ccc3n2)CC1	120	4	9	3	104	.	.	.
CN1CCN(c2nc3cc(C(F)(F)F)ccc3n3cccc23)CC1	140*	8	4	32	103	135	19	109
Cc1ccnc(NC(=O)CCC(=O)N(CC(=O)NC(C)(C)C)c2ccc3c(c2)OCO3)c1	99	-1	0	8	103	.	.	.
COC(=O)C(C(C)=O)C1=C/C(=N\S(=O)(=O)c2ccc(C)cc2)c2ccccc2C1=O (centres undefined)	97	-11	2	21	101	.	.	.

Screens (PubChem)
